ChEMBL document CHEMBL4673258, “Discovery of IPN60090, a Clinical Stage Selective Glutaminase-1 (GLS-1) Inhibitor with Excellent Pharmacokinetic and Physicochemical Properties” (J Med Chem, 2020)

Legend:
[1] = rat, microsomes, 0.75 h, 1 µM
[2] = Permeability across basolateral to apical side in human Caco-2 cells at 10 uM measured after 90 mins by LC-MS/MS analysis; assay type: ADME, cell-based
Outline: (§1)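 Caco-2 monolayers grown 21–28 days on polycarbonate filter inserts, with TEER and Lucifer Yellow checked before and after. Compound at 10 μM in HBSS with 25 mM HEPES, pH 7.4. Run A→B and B→A at 37 °C for 90 min. Receiver and donor samples quantified by LC-MS/MS.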

[3] = Intrinsic clearance in dog hepatocytes […] at 2 uM measured after 15 to 120 mins by LC-MS analysis; assay type: ADME, cell-based, Canis lupus familiaris, Hepatocyte; conditions: time 15-120 min
Outline: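 Hepatocytes at 2×10^6 viable cells/mL, mixed with an equal volume of 2 μM compound in KHB buffer. Incubated at 37 °C and quenched with ACN at 0, 15, 30, 60 and 120 min. Analysed by LC/MS, with percent remaining from peak area ratio to internal standard against 0 min. Half-life from a single-phase exponential fit.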

[4] = Permeability across apical to basolateral side in human Caco-2 cells at 10 uM measured after 90 mins by LC-MS/MS analysis; assay type: ADME, cell-based
Outline: as §1

[5] = human, microsomes, 0.75 h, 1 µM

| SMILES | CLH [1] [mL/min] | also measured |
| --- | --- | --- |
| O=C(Cc1cccc(OC(F)(F)F)c1)Nc1ccc(CCCCc2nnc(NC(=O)Cc3ccccn3)s2)nn1 | 203 | – |
| O=C(Cc1cccc(OC(F)(F)F)c1)Nc1ccc(CCCCn2cc(C(=O)NCc3ccccn3)nn2)nn1 | 162 | – |
| CNC(=O)c1cn(C[C@H](F)CCc2ccc(NC(=O)Cc3cc(-c4cccc(OC(F)(F)F)c4)ccn3)nn2)nn1 | – | permeability [2]: 21 10^-6 cm/s; CLint [3]: 12 mL/min/kg; permeability [4]: 5.8 10^-6 cm/s |
| O=C(Cc1ccccc1)Nc1ccc(CCCCn2cc(C(=O)NCc3ccccc3)nn2)nn1 | 128 | – |
| CNC(=O)c1cn(C[C@H](F)CCc2ccc(NC(=O)Cc3cc(C(F)(F)F)ccn3)nn2)nn1 | – | CLH [5]: 0.2 mL/min |
| O=C(Cc1ccccn1)Nc1ccc(CCCCn2cc(C(=O)NCc3cccc(OC(F)(F)F)c3)nn2)nn1 | 283 | – |
